“And” between values parts separate entries of the source, which are not always exact repeats. Identical values can stand only once.
Legend:
Mus musculus [1] = assay: Evaluation of General motor activity in mouse 60 mins postinjection (ip) of 33 mg/kg*; type: functional
In short: (§1)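 Male BALB-c mice (18-24 g) given compound ip in 25% propylene glycol/water. Each was monitored singly for 60 min in an electronic activity monitor. Cumulative activity was expressed as % of vehicle control; mean ± SEM, n = 6, t test.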

Rattus norvegicus [2] = species: Rattus norvegicus; assay: Enzymatic hydrolysis of cholesteryl [14C]-compound by Rat Brain Homogenate at 10 min; type: functional
In short: (§2)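 Cholesteryl-[14C]GABA ester (3 mg/mL) incubated at 37 °C with rat brain homogenate 10,000g supernatant (S1; 0.8 mg/mL protein). Aliquots were quenched with ethanol and run on silica TLC (CHCl3/MeOH/HOAc 18:6:1) to quantify unreacted substrate (nmol). Control was the initial substrate amount.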

Rattus norvegicus [3] = species: Rattus norvegicus; assay: Enzymatic hydrolysis of cholesteryl [14C]-compound by Rat Brain Homogenate at 60 min; type: functional; in short: as §2
Rattus norvegicus [4] = species: Rattus norvegicus; assay: Enzymatic hydrolysis of cholesteryl [14C]-compound by Rat Brain Homogenate at 30 min; type: functional; in short: as §2
Mus musculus [5] = assay: Evaluation of General motor activity in mouse 60 mins postinjection (ip) of 10 mg/kg; type: functional; in short: as §1
[6] = molecular target: GABA-A receptor; anion channel; assay: Inhibition of [3H]GABA binding to synaptic membranes from rat cerebellum; type: tissue-based
In short: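 [3H]GABA (15 nM) binding to rat cerebellum synaptic membranes. At least two concentrations above and below IC50, each at least in triplicate. IC50 was obtained by fitting linearized transformations of the data.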

Mus musculus [7] = assay: Uptake of the [14C]-compound in mouse brain 5 minutes after sc administration of 24 mg/kg.; type: functional; settings: route subcutaneous
In short: (§3)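 [14C]-labeled ester injected sc into mice in 25% propylene glycol/water. At the stated time, brain and liver were homogenized in SDS/urea/EDTA phosphate solvent, pH 7.4, and counted by liquid scintillation. Uptake was calculated per gram tissue (nmol/g).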

Mus musculus [8] = assay: Anticonvulsant activity is the ability to increase the survival time of mouse ssubjected to bicuculline induced seizures at 24 hr after pretreament with compound (16 mg/kg, ip); type: functional
Mus musculus [9] = assay: Uptake of the [14C]-compound in mouse liver 15 minutes after sc administration of 24 mg/kg.; type: functional; settings: route subcutaneous, in the assay text read “mouse brain” for “mouse liver”; in short: as §3
Mus musculus [10] = assay: Anticonvulsant activity is the ability to delay the onset of bicuculline induced seizures in mouse at 24 hr after pretreament with compound (84 mg/kg, ip); type: functional
In short: (§4)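 Mice given test article ip 24 h before bicuculline (0.3 mg/kg sc). Latency to onset of generalized tonic-clonic seizures was recorded in seconds and expressed as % of saline control. Means ± SEM, n ≥ 6 per group.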

Mus musculus [11] = assay: Evaluation of General motor activity in mouse 60 mins postinjection (ip) of 3 mg/kg; type: functional; in short: as §1
Mus musculus [12] = assay: Brain penetration index is the ratio of the uptake in brain/liver X 100, 5 min after sc administration of 24 mg/kg of the [14C]-compound.; type: functional; settings: route subcutaneous
In short: (§5)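 [14C]-labeled ester injected sc into mice in 0.5 mL of 25% propylene glycol in water, killed at 5 min. Brain and liver were weighed and homogenized in SDS/6 M urea/EDTA phosphate solvent, pH 7.4, then counted by liquid scintillation. BPI = [brain]/[liver] × 100. Means ± SEM, n = 3.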

Mus musculus [13] = assay: Anticonvulsant activity is the ability to delay the onset of bicuculline induced seizures in mouse at 24 hr after pretreament with compound (3 mg/kg, ip); type: functional; in short: as §4
[14] = Partition coefficient in 1-octanol/water system; type: physicochemical
In short: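 1-Octanol/water partition coefficient determined with the U-14C-labeled esters, read by radioactivity.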

Mus musculus [15] = assay: Uptake of the [14C]-compound in mouse liver 180 min after sc administration of 24 mg/kg.; type: functional; settings: route subcutaneous, in the assay text read “mouse brain” for “mouse liver”; in short: as §3
Mus musculus [16] = assay: Anticonvulsant activity is the ability to increase the survival time of mouse ssubjected to bicuculline induced seizures at 24 hr after pretreament with compound (3 mg/kg, ip); type: functional
Mus musculus [17] = assay: Anticonvulsant activity is the ability to increase the survival time of mouse ssubjected to bicuculline induced seizures at 24 hr after pretreament with compound (30 mg/kg, ip); type: functional
Mus musculus [18] = assay: Uptake of the [14C]-compound in mouse liver 5 minutes after sc administration of 24 mg/kg.; type: functional; settings: route subcutaneous; in short: as §3
Mus musculus [19] = assay: Anticonvulsant activity is the ability to delay the onset of bicuculline induced seizures in mouse at 24 hr after pretreament with compound (16 mg/kg, ip); type: functional; in short: as §4
Mus musculus [20] = assay: Anticonvulsant activity is the ability to delay the onset of bicuculline induced seizures in mouse at 24 hr after pretreament with compound (30 mg/kg, ip); type: functional; in short: as §4
Mus musculus [21] = assay: Uptake of the [14C]-compound in mouse liver 60 minutes after sc administration of 24 mg/kg.; type: functional; settings: route subcutaneous, in the assay text read “mouse brain” for “mouse liver”
Mus musculus [22] = assay: Evaluation of General motor activity in mouse at dose 200 mg/kg; type: functional; in short: as §1
[23] = Partition coefficient in 1-octanol/water system measured using radio active compounds; type: physicochemical
In short: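 1-Octanol/water partition coefficient, measured with the 14C-labeled compounds.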

Mus musculus [24] = assay: Uptake of the [14C]-compound in mouse brain 5 minutes after sc administration of 41 mg/kg.; type: functional; settings: route subcutaneous; in short: as §3
Mus musculus [25] = assay: Uptake of the [14C]-compound in mouse liver 5 minutes after sc administration of 41 mg/kg.; type: functional; settings: route subcutaneous
In short: (§6)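 Mice were given the 14C-labeled compound sc in 25% propylene glycol in water and killed at 5 min. Liver was removed, weighed and homogenized in 1% SDS in 6 M urea with 19 mM EDTA and 0.03 M phosphate, pH 7.4. Homogenate aliquots were counted by liquid scintillation, and uptake per gram of tissue was calculated. Mean ± SEM, n = 3.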

Mus musculus [26] = assay: Evaluation of General motor activity in mouse 60 mins postinjection (ip) of 16 mg/kg; type: functional; in short: as §1
Mus musculus [27] = assay: Brain penetration index is the ratio of the uptake in brain/liver X 100, 5 min after sc administration of 41 mg/kg of the [14C]-compound.; type: functional; settings: route subcutaneous; in short: as §5
Mus musculus [28] = assay: Uptake of the [14C]-compound in mouse brain 15 minutes after sc administration of 41 mg/kg.; type: functional; settings: route subcutaneous; in short: as §3
Mus musculus [29] = assay: Brain penetration index is the ratio of the uptake in brain/liver X 100, 5 min after sc administration of 74 mg/kg of the [14C]-compound.; type: functional; settings: route subcutaneous; in short: as §5
Mus musculus [30] = assay: Uptake of the [14C]-compound in mouse liver 5 minutes after sc administration of 74 mg/kg.; type: functional; settings: route subcutaneous; in short: as §6
Mus musculus [31] = assay: Evaluation of General motor activity in mouse 60 mins postinjection (ip) of 60 mg/kg; type: functional; in short: as §1
Mus musculus [32] = assay: Uptake of the [14C]-compound in mouse brain 5 minutes after sc administration of 74 mg/kg.; type: functional; settings: route subcutaneous; in short: as §3
Mus musculus [33] = assay: Evaluation of General motor activity in mouse 60 mins postinjection (ip) of 128 mg/kg; type: functional; in short: as §1
Mus musculus [34] = assay: Anticonvulsant activity is the ability to delay the onset of bicuculline induced seizures in mouse at 24 hr after pretreament with compound (25 mg/kg, ip); type: functional; in short: as §4
Mus musculus [35] = assay: Brain penetration index is the ratio of the uptake in brain/liver X 100, 5 min after sc administration of 90 mg/kg of the [14C]-compound.; type: functional; settings: route subcutaneous; in short: as §5
Mus musculus [36] = assay: Anticonvulsant activity is the ability to increase the survival time of mouse ssubjected to bicuculline induced seizures at 24 hr after pretreament with compound (12 mg/kg, ip); type: functional
Mus musculus [37] = assay: Anticonvulsant activity is the ability to increase the survival time of mouse ssubjected to bicuculline induced seizures at 24 hr after pretreament with compound (17mg/kg, ip); type: functional
Mus musculus [38] = assay: Uptake of the [14C]-compound in mouse liver 5 minutes after sc administration of 90 mg/kg.; type: functional; settings: route subcutaneous; in short: as §6
Mus musculus [39] = assay: Uptake of the [14C]-compound in mouse brain 45 minutes after sc administration of 90 mg/kg.; type: functional; settings: route subcutaneous; in short: as §3
Mus musculus [40] = assay: Anticonvulsant activity is the ability to increase the survival time of mouse ssubjected to bicuculline induced seizures at 24 hr after pretreament with compound (36 mg/kg, ip); type: functional
Mus musculus [41] = assay: Uptake of the [14C]-compound in mouse brain 5 minutes after sc administration of 90 mg/kg.; type: functional; settings: route subcutaneous; in short: as §3
Mus musculus [42] = assay: Evaluation of General motor activity in mouse 60 mins postinjection (ip) of 36 mg/kg =; type: functional; in short: as §1
Mus musculus [43] = assay: Anticonvulsant activity is the ability to delay the onset of bicuculline induced seizures in mouse at 24 hr after pretreament with compound (36 mg/kg, ip); type: functional; in short: as §4
Mus musculus [44] = assay: Anticonvulsant activity is the ability to delay the onset of bicuculline induced seizures in mouse at 24 hr after pretreament with compound (12mg/kg, ip); type: functional; in short: as §4
Mus musculus [45] = assay: Evaluation of General motor activity in mouse 60 mins postinjection (ip) of 12 mg/kg; type: functional; in short: as §1
Mus musculus [46] = assay: Anticonvulsant activity is the ability to increase the survival time of mouse ssubjected to bicuculline induced seizures at 24 hr after pretreament with compound (25 mg/kg, ip); type: functional
Mus musculus [47] = assay: Anticonvulsant activity is the ability to increase the survival time of mouse ssubjected to bicuculline induced seizures at 24 hr after pretreament with compound (50 mg/kg, ip); type: functional
Mus musculus [48] = assay: Anticonvulsant activity is the ability to delay the onset of bicuculline induced seizures in mouse at 24 hr after pretreament with compound (17 mg/kg, ip); type: functional; in short: as §4
Mus musculus [49] = assay: Anticonvulsant activity is the ability to delay the onset of bicuculline induced seizures in mouse at 24 hr after pretreament with compound (50 mg/kg, ip); type: functional; in short: as §4
Mus musculus [50] = assay: Uptake of the [14C]-compound in mouse brain 15 minutes after sc administration of 90 mg/kg.; type: functional; settings: route subcutaneous; in short: as §3

## CC(C)CCCC(C)C1CCC2C3CC=C4CC(OC(=O)CCCN)CCC4(C)C3CCC12C (configuration not stated)
Mus musculus [1]
  Motor activity: 15
Rattus norvegicus [2]
  Amount of unreacted substrate: 53
Rattus norvegicus [3]
  Amount of unreacted substrate: 34.5
Rattus norvegicus [4]
  Amount of unreacted substrate: 43.5
Mus musculus [5]
  Motor activity: 49
[6]
  IC50: 10 µM
Mus musculus [7]
  Brain concentration: 0.17 nmol/g
Mus musculus [8]
  Survival time: 101 and 109
Mus musculus [9]
  Brain concentration: 0.67 nmol/g
Mus musculus [10]
  Onset seizure: 137
Mus musculus [11]
  Motor activity: 67
Mus musculus [12]
  Brain penetration index: 25%
Mus musculus [13]
  Onset seizure: 120
[14]
  K: 110
Mus musculus [15]
  Brain concentration: 0.6 nmol/g
Mus musculus [16]
  Survival time: 95
Mus musculus [17]
  Survival time: 104
Mus musculus [18]
  Liver concentration: 0.69 nmol/g
Mus musculus [19]
  Onset seizure: 129
Mus musculus [20]
  Onset seizure: 130
Mus musculus [21]
  Brain concentration: 0.79 nmol/g

## NCCCC(=O)O [GAMMA-AMINOBUTYRIC ACID]
Mus musculus [22]
  Motor activity: 100
[23]
  K: 0.004

## C[C@@H]1CC2C3CCC4=CC(=O)C=CC4(C)C3(F)C(O)CC2(C)C1(O)C(=O)COC(=O)CCCN (some centres not stated)
Mus musculus [24]
  Brain concentration: 8.7 nmol/g
Mus musculus [25]
  Liver concentration: 10.8 nmol/g
Mus musculus [26]
  Motor activity: 94
[14]
  K: 0.9
Mus musculus [27]
  Brain penetration index: 81%
Mus musculus [28]
  Brain concentration: 21.5 nmol/g

## CCCCOC(=O)CCCN
Mus musculus [29]
  Brain penetration index: 74%
Mus musculus [30]
  Liver concentration: 28 nmol/g
Mus musculus [31]
  Motor activity: 89
Mus musculus [32]
  Brain concentration: 19.2 nmol/g
Mus musculus [33]
  Motor activity: 83

## CC/C=C/C/C=C/C/C=C/CCCCCCCCOC(=O)CCCN
Mus musculus [34]
  Onset seizure: 78
Mus musculus [35]
  Brain penetration index: 2%
Mus musculus [36]
  Survival time: 118
Mus musculus [37]
  Survival time: 111
Mus musculus [38]
  Liver concentration: 142 nmol/g
Mus musculus [39]
  Brain concentration: 24.9 nmol/g
[6]
  IC50: 40 µM
Mus musculus [40]
  Survival time: 62
Mus musculus [41]
  Brain concentration: 3.5 nmol/g
Mus musculus [42]
  Motor activity: 74
Mus musculus [43]
  Onset seizure: 50
Mus musculus [44]
  Onset seizure: 102
Mus musculus [45]
  Motor activity: 90
Mus musculus [46]
  Survival time: 68
Mus musculus [47]
  Survival time: 63
Mus musculus [48]
  Onset seizure: 73
Mus musculus [49]
  Onset seizure: 40
Mus musculus [50]
  Brain concentration: 11 nmol/g

Reference: ChEMBL document CHEMBL1122655, “Gamma-aminobutyric acid esters. 1. Synthesis, brain uptake, and pharmacological studies of aliphatic and steroid esters of gamma-aminobutyric acid” (J Med Chem, 1984)
